Laboratory results published in ChEMBL document CHEMBL4145582, “Cytotoxic and Antibacterial Eremophilane Sesquiterpenes from the Marine-Derived Fungus Cochliobolus lunatus SCSIO41401” (J Nat Prod, 2018).
≈ marks a conversion by molar mass, not a printed value. Calls of active or inactive are those of the source. No cut-off for these calls is given here.

Experiments:
ACHN = assay: Cytotoxicity against human ACHN cells after 72 hrs by CCK8 assay; assay type: functional, cell-based
Summary of the method: (§1)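 Renal cancer lines ACHN, 786-O and OS-RC-2; cell viability read by CCK-8 assay, with sorafenib as positive control.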

786-0 = assay: Cytotoxicity against human 786-O cells after 72 hrs by CCK8 assay; assay type: functional, cell-based; details: for IC50: 786-0, 72 h; summary of the method: as §1
OS-RC-2 = assay: Cytotoxicity against human OS-RC2 cells after 72 hrs by CCK8 assay; assay type: functional, cell-based; details: for IC50: OS-RC-2, 72 h; summary of the method: as §1
HepG2 = assay: Cytotoxicity against human HepG2 cells after 6 days by MTT assay; assay type: functional, cell-based; details: for IC50: HepG2, 144 h
Summary of the method: (§2)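 HepG-2 and SGC7901 cells; growth inhibition read by MTT method, with 5-fluorouracil as positive control.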

SGC-7901 = assay: Cytotoxicity against human SGC7901 cells after 6 days by MTT assay; assay type: functional, cell-based; details: for IC50: SGC-7901, 144 h; summary of the method: as §2
Escherichia coli = assay: Antimicrobial activity against Escherichia coli ATCC 25922 after 24 hrs by serial dilution method; assay type: functional; details: for MIC: ATCC 25922, 24 h
Summary of the method: (§3)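 Serial broth dilution in 96-well microtiter plates. Compounds and controls are dissolved in DMSO as stock. Bacteria are grown overnight at 37 °C, then diluted to 10^6 cfu/mL. E. coli and S. aureus are grown in Luria–Bertani broth. P. multocida and E. rhusiopathiae are grown in trypticase soy broth with 10% calf serum. Plates are incubated at 37 °C for 24 h and read at 630 nm.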

Staphylococcus aureus = assay: Antimicrobial activity against Staphylococcus aureus subsp. aureus Rosenbach ATCC 25923 after 24 hrs by serial dilution method; assay type: functional; details: for MIC: Rosenbach ATCC 25923, 24 h; summary of the method: as §3
[1] = system: Erysipelothrix rhusiopathiae; assay: Antimicrobial activity against Erysipelothrix rhusiopathiae ATCC 19414 after 24 hrs by serial dilution method; assay type: functional; details: for MIC: ATCC 19414, 24 h; summary of the method: as §3
Pasteurella multocida = assay: Antimicrobial activity against Pasteurella multocida subsp. multocida ATCC 43137 after 24 hrs by serial dilution method; assay type: functional; details: for MIC: ATCC 43137, 24 h; summary of the method: as §3

| Structure (SMILES) | IC50 (ACHN) | IC50 (786-0) | IC50 (OS-RC-2) | IC50 (HepG2) | IC50 (SGC-7901) | MIC (Escherichia coli) | MIC (Staphylococcus aureus) | MIC [1] | MIC (Pasteurella multocida) | Activity (ACHN) | Activity (786-0) | Activity (OS-RC-2) | Activity (HepG2) | Activity (SGC-7901) | Activity (Escherichia coli) | Activity (Staphylococcus aureus) | Activity [1] | Activity (Pasteurella multocida) |
| --- | --- | --- | --- | --- | --- | --- | --- | --- | --- | --- | --- | --- | --- | --- | --- | --- | --- | --- |
| CC[C@@H]1OC(=O)c2cc(O)ccc21 | > 50 µM | > 50 µM | > 50 µM | > 50 µM | > 50 µM | > 100 µg/mL | > 100 µg/mL | > 100 µg/mL | > 100 µg/mL | – | – | – | – | – | – | – | – | – |
| CC[C@@H]1OC(=O)c2c1ccc(O)c2O | > 50 µM | > 50 µM | > 50 µM | > 50 µM | > 50 µM | > 100 µg/mL | > 100 µg/mL | > 100 µg/mL | > 100 µg/mL | – | – | – | – | – | – | – | – | – |
| Cc1cc(=O)c2c(C)cc(O)cc2o1 | – | – | – | – | – | – | – | – | – | inactive | inactive | inactive | inactive | inactive | inactive | inactive | inactive | inactive |
| CNC(=O)c1cc(Oc2ccc(NC(=O)Nc3ccc(Cl)c(C(F)(F)F)c3)cc2)ccn1 [SORAFENIB] | 3.5 µM | 5.3 µM | 15 µM | – | – | – | – | – | – | – | – | – | – | – | – | – | – | – |
| Cc1cc(O)c2c(c1)C(=O)c1cc(O)cc(O)c1C2=O [EMODIN] | – | – | – | 1.7 µM | 5.6 µM | > 100 µg/mL | 100 µg/mL (≈ 370 µM) | > 100 µg/mL | > 100 µg/mL | – | – | – | – | – | – | – | – | – |
| O=c1[nH]cc(F)c(=O)[nH]1 [FLUOROURACIL] | – | – | – | 12 µM | 12 µM | – | – | – | – | – | – | – | – | – | – | – | – | – |
| C=C(CO)[C@]1(O)C[C@@]2(C)C(=CC1=O)C=CC[C@@H]2C | > 50 µM | > 50 µM | > 50 µM | > 50 µM | > 50 µM | > 100 µg/mL | > 100 µg/mL | > 100 µg/mL | > 100 µg/mL | – | – | – | – | – | – | – | – | – |
